# Bioassay records as filed in PubChem.
# LMPTP inh: blocks human LMPTP phosphatase; hit rate 0.22% among 360,000; recombinant LMPTP-A, OMFP fluorogenic substrate, fluorescence intensity; inhibition, % at 20 µM;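 active means compounds that cut the enzyme signal by at least half of the control window in the single-dose screen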;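 further: plate controls were DMSO wells with enzyme plus substrate for no effect and substrate without enzyme for full effect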
#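 Buffer or medium: Bis-Tris pH 6.0, DTT, detergent; Assay system: LMPTP-A enzyme; Quantity: 0.625 nM enzyme; Detection: endpoint fluorescence intensity; Times: 50 min dark incubation at room temperature; Controls: substrate-only low control, DMSO enzyme-plus-substrate high control; Doses: single 20 µM dose; Read-out: percent inhibition versus substrate-only and uninhibited controls; Reagent: 400 µM OMFP.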
# Scp-1 inhibitor: Scp-1 (human) phosphatase inhibition; inhibition, % at 20 µM; AID 493091; Recombinant Scp1, phosphopeptide, malachite green phosphate absorbance; hit rate 0.88% among 340,000;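 active means inhibition above about 50% at 20 µM, limit read from the data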;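 further: plate controls were DMSO wells with enzyme for no effect and wells lacking enzyme for full effect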
#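 Material: truncated SCP-1 phosphatase (76-261aa) / Buffer or medium: 50 mM Tris acetate pH 5.5, 0.005% Tween-20, 10 mM MgCl2 / Compound dosing: one concentration, 20 µM, with 1.0% DMSO / Incubation: 45 min room-temperature reaction, 5 min colour, 30 min stabiliser / Detection: colorimetric free-phosphate detection, absorbance 630 nm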
# STEP inh: blocks human striatal-enriched tyrosine phosphatase | recombinant STEP, OMFP fluorogenic substrate, fluorescence | hit rate 0.25% among 360,000 | P54829 | inhibition, % at 20 µM;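 active means inhibition at 20 µM, scaled per plate between control wells, above about 37%, limit read from the data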;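 further: 0% = DMSO with enzyme and substrate and 100% = substrate only without enzyme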
#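 Measure: Control-normalized % inhibition with plate pattern correction | Test system: STEP phosphatase, cell-free reaction | Medium: pH 6.0 Bis-Tris with DTT and Tween 20 | Technique: Fluorescence, 480/540 nm | Times: Reaction 20 min, ambient temperature | Doses: Single compound dose of 20 µM, 1% DMSO final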
# NadD inh: inhibitors of Staphylococcus aureus NadD. hit rate 0.78% among 360,000. AID 602399. purified NadD enzyme, colorimetric absorbance read-out. inhibition, % at 20 µM; in the data active means inhibition above about 26%
# SUMO1 PPI mod: modulators of human SUMO1-mediated protein-protein interactions | hit rate 0.33% among 360,000 | P63165 | inhibition, % at 20 µM | SUMO1 binding to a labelled peptide, TR-FRET, 1 h; in the data active means inhibition above about 37%
# DNMT1 inh: blocks human DNA methyltransferase DNMT1; AID 588458; DNMT1 molecular beacon, Hinp1I cleavage, fluorescence; inhibition (reported as % activation of signal), % at 10 µM; hit rate 0.83% among 360,000; in the data active means inhibition above about 50%
# DNMT1 confirm: confirmation of human DNMT1 inhibitors | shares compounds with DNMT1 inh | DNMT1 molecular beacon HinP1I cleavage, fluorescence | inhibition, % at 10 µM | hit rate 8% among 2,300;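 active means average inhibition of at least 30% in the single-concentration confirmation test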
# DNMT1 interf: shows spectral interference in the DNMT1 beacon assay; shares compounds with DNMT1 inh; DNMT1 molecular beacon spectral interference counterscreen, fluorescence 485/520; activation (fluorescence interference), % at 10 µM; hit rate 1% among 2,300; AID 602387;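 active means activation of at least 30% at 10 µM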;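 further: DNMT1 catalytic domain with a HinP1I cleavage step and a FAM/dabcyl DNA beacon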
# The depositor's hits bear a star; nt = no result shown; ! = not confirmed by another sample. Compounds with a hit are over-represented: about 2.3% of the library has one in this group of screens.
SMILES,LMPTP inh,Scp-1 inhibitor,STEP inh,NadD inh,SUMO1 PPI mod,DNMT1 inh,DNMT1 confirm,DNMT1 interf
C=CCn1c(SCc2ccc3c(c2)OCO3)nc2scc(-c3ccco3)c2c1=O,7,-9,3,24,25,103*,4,3
O=C(Nc1nnc(-c2ccccc2)s1)c1ccc(F)cc1,-1,-2,-1,0,-2,72*,2,1
COc1ccc(C(CNC(=O)c2ccc(S(=O)(=O)Nc3cccc(C)c3C)cc2)N2CCOCC2)cc1 (configuration not stated),-8,-5,-1,-2,-58,95*,2,6
CCCCCOc1ccc(C(=O)Nc2ccc(S(=O)(=O)Nc3cc(C)on3)cc2)cc1,-1,-6,0,-5,-6,2,nt,nt
CSc1ccc(/C=C/C(=O)OCC(=O)NC2CCCCCC2)cc1,0,nt,-2,-4,-9,65*,1,6
CSc1nnc(C)c(=O)n1COC(=O)COc1ccc(Cl)cc1,-1,-10,-3,-5,3,110*,-2,-2
O=C(Nc1ccc(N2CCCC2)cc1)c1cccc(F)c1,10,3,4,22,0,65*,2,4
CCOc1cc(/C=C2/C(=N)N3N=C(C)SC3=NC2=O)ccc1OS(=O)(=O)c1ccc(C)cc1,1,-9,-1,6,19,75*,9,1
Cc1cc(C)n(CCN(C)C(=O)c2cc(COc3c(F)cccc3F)on2)n1,-1,-8,0,9,1,51*,0,3
O=C(O)c1ccccc1NCc1ccncc1,-1,-3,-4,3,11,-3,nt,nt
CCOC(=O)N/N=C(\C)c1ccc(-n2cnnn2)cc1,0,-5,5,-1,-6,2,nt,nt
O=C(O)c1cccc2c1-c1ccc(Cl)cc1C2,-1,-10,0,-3,3,1,nt,nt
O=C(COC(=O)C1CC(=O)N(Cc2ccccc2)C1)c1ccc(Br)cc1 (configuration not stated),-1,-5,0,-2,-2,7,nt,nt
COc1ccc(CN2CCC2(C)C(=O)NCc2ccc3c(c2)OCO3)c2ccccc12 (configuration not stated),1,nt,1,0,2,-11,nt,nt
COc1ccc(CN2CCc3ccccc3C2)c(OC)c1,-3,-4,3,-8,1,0,nt,nt
Cn1c(=O)c2cc(S(=O)(=O)NC(C(=O)Nc3cccc(F)c3)c3ccccc3)ccc2n(C)c1=O (configuration not stated),0,-7,-8,4,4,83*,1,4
O=C(Nc1sc2c(c1C(=O)O)CCC2)C(=O)N1CCOCC1,5,43,11,2,5,61*,6,2
CC(C)c1ccc(OCCCCN2CCCCC2)cc1,-2,3,-2,-7,-4,1,nt,nt
CCOC(=O)Cn1cc(/C=N/NC(=O)c2cc3ccccc3o2)c2ccccc21,0,-5,2,-1,-7,-3,nt,nt
CCCCn1nnnc1NCc1ccc(N2CCCC2)cc1,18,1,-1,15,-4,70*,2,0
CN(N)C(=S)Nc1ccc(Cl)cc1,-2,-1,0,0,1,0,nt,nt
O=C(Nc1ccccc1C(=O)O)c1cccc(NC(=O)c2ccccc2Br)c1,0,-3,-1,-7,12,-6,nt,nt
Cc1nc2ccccc2n1CC(=O)NN,0,-8,0,1,21,74*,1,4
CCN(CC)S(=O)(=O)c1cc(NS(=O)(=O)c2ccccc2)ccc1C,2,-2,0,-3,1,75*,4,4
CS/C(=N\S(=O)(=O)c1cccs1)Nc1ccc(N2CCOCC2)cc1,0,-5,0,3,4,83*!,2,2
SMILES,LMPTP inh,Scp-1 inhibitor,STEP inh,NadD inh,SUMO1 PPI mod,DNMT1 inh,DNMT1 confirm,DNMT1 interf
Cc1ccc(C(C)NC(=O)C2CCCC2)cc1C (configuration not stated),-2,-1,2,3,2,-4,nt,nt
O=C(O)CSc1nc2sc3c(c2c(=O)n1-c1ccccc1)CCC3,-1,11,0,1,5,13,nt,nt
CCCOc1cc2c(C#N)c(N3CCCC3)nc(N)c2c(N)n1,24,-1,19,12,51*,97*,3,-2
CCOc1ccc(N(CC(=O)Nc2ccc(C)cc2C)S(C)(=O)=O)cc1,-2,0,-1,-14,-3,71*,-2,0
Fc1ccc(OCCCCN2CCOCC2)cc1,-2,-9,4,0,1,0,nt,nt
COc1ccc(Nc2nc(-c3cccs3)cs2)cc1,nt,-4,nt,nt,nt,nt,nt,nt
COc1cc(/C=C2\CC/C(=C\c3cc(OC)c(O)c(OC)c3)C2=O)cc(OC)c1O,5,-2,-2,23,15,-18,nt,nt
CCOc1ccc(N=c2cc(-c3ccc(OC)cc3)oc3ccccc23)cc1,9,14,1,8,-4,95*,2,4
S=C(NCc1cccnc1)Nc1ccc(Oc2ccc(Cl)cc2)cc1,1,7,2,2,1,1,nt,nt
CCc1cccc(NC(=O)Cc2cn(C)c3ccccc23)c1,3,-13,30,-2,2,-3,nt,nt
CNS(=O)(=O)c1ccc(NC(=O)c2cnn3c(C(F)F)cc(-c4ccccc4)nc23)cc1,1,-1,1,3,-5,53*,1,-5
O=C(Nc1ccncc1)c1sc2ccccc2c1Cl,-1,-2,-2,-2,-19,0,nt,nt
COc1ccc(S(=O)(=O)CC(=O)c2cc3cc(Br)ccc3oc2=O)cc1,6,-5,7,27,17,24,nt,nt
CCCCCCSc1ccc(-c2nc3ccc(Cl)cn3c2NCCCC)cc1OC,2,5,-2,2,-1,79*,1,2
CN1/C(=C\C(=O)c2cccc([N+](=O)[O-])c2)Sc2ccccc21,5,-5,2,1,0,52*,0,-1
